Test [1] has as its system K562. Briefly: Relative resistance, ratio of IC50 for etoposide-resistant human K/VP.5 cells to IC50 for human K562 cells. It is filed as functional.
Test [2] is described as follows: Cytotoxicity against etoposide-resistant human K/VP.5 cells assessed as cell growth inhibition after 72 hrs by MTS assay. It counts as functional, cell-based. To be noted: K/VP.5, 72 h. Put shortly:
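K/VP.5 cells are a K562-derived subline, 26-fold etoposide-resistant, with decreased topoisomerase IIα mRNA and protein. Cells were grown in suspension in αMEM with 10% fetal calf serum. Drugs were given from DMSO stocks, with final DMSO typically 0.4% or less. Read-out was MTS absorbance after 72 h. Typically nine concentrations were run in duplicate on two days. IC50 came from a four-parameter logistic fit.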
A general note: Formazan colour is commonly taken as a measure of viable cells.

Test [3] has as its system K562. In words: Induction of DNA double strand breaks in human K562 cells assessed as increase in gamma-H2AX level at 25 uM after 4 hrs by chemiluminescence analysis. It counts as functional, cell-based. Put shortly:
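K562 cells (3.4 × 10^5/mL) exposed 4 h at 37 °C to 25 µM drug or DMSO. Lysed in Tris pH 6.7/SDS buffer; 50 µg protein on 14% SDS-PAGE, PVDF blot. Rabbit anti-γH2AX (1:1000, overnight), GAPDH loading control, HRP secondary. Chemiluminescence imaged by CCD.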

Test [4] concerns the target DNA topoisomerase 2-alpha (Homo sapiens) (UniProt P11388). In words: Inhibition of full-length human recombinant topoisomerase 2-alpha-mediated decatenation activity of kDNA by ethidium bromide based gel-assay.
Test [5] has as its system K562. In words: Cytotoxicity against human K562 cells assessed as cell growth inhibition after 72 hrs by MTS assay. It is filed as functional, cell-based. To be noted: K562, 72 h.
Test [6] concerns the target DNA topoisomerase 2-alpha (Homo sapiens) (UniProt P11388). Briefly: Inhibition of full-length human recombinant topoisomerase 2-alpha mediated relaxation and cleavage of supercoiled pBR322 plasmid DNA to linear DNA by ethidium bromide staining based gel electrophoresis assay. Put shortly: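 Recombinant full-length human topoisomerase IIα with supercoiled pBR322 DNA at 37 °C. Components mixed on ice before drug addition. Complexes trapped with SDS; products run on ethidium bromide gels. Linear DNA identified against a HindIII-linearized marker; repeated on three days.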

The target is the same in test [7]. In words: Inhibition of full-length human recombinant topoisomerase 2-alpha-mediated decatenation activity of kDNA at >10 uM by ethidium bromide based gel-assay.
Test [8] has the same target. In words: Inhibition of full-length human recombinant topoisomerase 2-alpha assessed as conversion of […] DNA at 100 uM by ethidium bromide based gel-assay.
Test [9] relates to K562. In words: Induction of apoptosis in human K562 cells assessed as increase in proportion of apoptotic and apoptotic/necrotic cells at 1 uM after 24 to 48 hrs by annexin V-FITC/propidium iodide staining based two-color fluorescence flow cytometry. It is filed as functional, cell-based. A digest of the protocol: (§1)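 K562 cells (1 × 10^6/mL), untreated or given 1 µM compound (10 µM etoposide control) at 37 °C for 24 h or 48 h. Annexin V-FITC plus propidium iodide two-colour flow cytometry. Cells are scored as viable, apoptotic-only (annexin+/PI−), apoptotic/necrotic (annexin+/PI+) or necrotic.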
(A flow cytometer gives signals particle by particle.)

Test [10] has as its system K562. In words: Induction of apoptosis in human K562 cells assessed as increase in caspase 3/7 activity at 1 uM by luminescence analysis. It counts as functional, cell-based. To be noted: TDE = time-dependent effect. A digest of the protocol:
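K562 cells at 2 × 10^5 cells/mL treated with vehicle or 1 µM compound for 24 or 48 h. Lysates assayed with a luminogenic DEVD-aminoluciferin caspase-3/7 substrate and read by luminescence. Four wells (eight for control); unpaired t-test vs control; repeated on two days.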

Test [11] deals with K562. Briefly: Induction of apoptosis in human K562 cells assessed as decrease in proportion of viable cells at 1 uM after 24 to 48 hrs by annexin V-FITC/propidium iodide staining based two-color fluorescence flow cytometry. It counts as functional, cell-based. A digest of the protocol: as §1
The test system of test [12] is CHO. In words: Induction of apoptosis in CHO cells assessed as increase in sub-G0/G1 cell population at 1 uM after 49 hrs by propidium iodide staining based flow cytometry. It counts as functional. To be noted: Cricetulus griseus. Put shortly:
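CHO cells grown to confluence in α-MEM/10% FCS, serum-starved 48 h (0% FCS), then seeded at 2 × 10^5 cells/mL and repleted with 10% FCS. Continuously treated from repletion with 1 µM compound (10 µM etoposide, DMSO control) for various times. Propidium iodide DNA staining, flow cytometric phase distribution including sub-G0/G1.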

Test [13] relates to K562. In words: Induction of apoptosis in human K562 cells assessed as decrease in proportion of viable cells at 10 uM after 24 to 48 hrs by annexin V-FITC/propidium iodide staining based two-color fluorescence flow cytometry. It is filed as functional, cell-based.
The subject of test [14] is CHO. Briefly: Induction of cell cycle arrest in CHO cells assessed as accumulation at G2/M phase at 10 uM after 21 hrs by propidium iodide staining based flow cytometry. As to conditions: Cricetulus griseus. It is filed as functional.
The test system of test [15] is K562. Briefly: Induction of apoptosis in human K562 cells assessed as increase in proportion of apoptotic and apoptotic/necrotic cells at 10 uM after 24 to 48 hrs by annexin V-FITC/propidium iodide staining based two-color fluorescence flow cytometry. It counts as functional, cell-based.
For test [16], the system named is CHO. Briefly: Induction of apoptosis in CHO cells assessed as increase in sub-G0/G1 cell population at 10 uM after 49 hrs by propidium iodide staining based flow cytometry (Rvb <2%). It is filed as functional, Cricetulus griseus.
In test [17] the test system is CHO. Briefly: Induction of cell cycle arrest in CHO cells assessed as accumulation at G2/M phase at 1 uM by propidium iodide staining based flow cytometry. It counts as functional. As to conditions: Cricetulus griseus.

The source of these data is ChEMBL document CHEMBL3588757, “Structure-based design, synthesis and biological testing of piperazine-linked bis-epipodophyllotoxin etoposide analogs” (Bioorg Med Chem, 2015).

The source made the active and inactive calls. The calls are words filed in the database; no cut-off is given here.

DNA topoisomerase 2-alpha (Homo sapiens), sequence (P11388 whole entry): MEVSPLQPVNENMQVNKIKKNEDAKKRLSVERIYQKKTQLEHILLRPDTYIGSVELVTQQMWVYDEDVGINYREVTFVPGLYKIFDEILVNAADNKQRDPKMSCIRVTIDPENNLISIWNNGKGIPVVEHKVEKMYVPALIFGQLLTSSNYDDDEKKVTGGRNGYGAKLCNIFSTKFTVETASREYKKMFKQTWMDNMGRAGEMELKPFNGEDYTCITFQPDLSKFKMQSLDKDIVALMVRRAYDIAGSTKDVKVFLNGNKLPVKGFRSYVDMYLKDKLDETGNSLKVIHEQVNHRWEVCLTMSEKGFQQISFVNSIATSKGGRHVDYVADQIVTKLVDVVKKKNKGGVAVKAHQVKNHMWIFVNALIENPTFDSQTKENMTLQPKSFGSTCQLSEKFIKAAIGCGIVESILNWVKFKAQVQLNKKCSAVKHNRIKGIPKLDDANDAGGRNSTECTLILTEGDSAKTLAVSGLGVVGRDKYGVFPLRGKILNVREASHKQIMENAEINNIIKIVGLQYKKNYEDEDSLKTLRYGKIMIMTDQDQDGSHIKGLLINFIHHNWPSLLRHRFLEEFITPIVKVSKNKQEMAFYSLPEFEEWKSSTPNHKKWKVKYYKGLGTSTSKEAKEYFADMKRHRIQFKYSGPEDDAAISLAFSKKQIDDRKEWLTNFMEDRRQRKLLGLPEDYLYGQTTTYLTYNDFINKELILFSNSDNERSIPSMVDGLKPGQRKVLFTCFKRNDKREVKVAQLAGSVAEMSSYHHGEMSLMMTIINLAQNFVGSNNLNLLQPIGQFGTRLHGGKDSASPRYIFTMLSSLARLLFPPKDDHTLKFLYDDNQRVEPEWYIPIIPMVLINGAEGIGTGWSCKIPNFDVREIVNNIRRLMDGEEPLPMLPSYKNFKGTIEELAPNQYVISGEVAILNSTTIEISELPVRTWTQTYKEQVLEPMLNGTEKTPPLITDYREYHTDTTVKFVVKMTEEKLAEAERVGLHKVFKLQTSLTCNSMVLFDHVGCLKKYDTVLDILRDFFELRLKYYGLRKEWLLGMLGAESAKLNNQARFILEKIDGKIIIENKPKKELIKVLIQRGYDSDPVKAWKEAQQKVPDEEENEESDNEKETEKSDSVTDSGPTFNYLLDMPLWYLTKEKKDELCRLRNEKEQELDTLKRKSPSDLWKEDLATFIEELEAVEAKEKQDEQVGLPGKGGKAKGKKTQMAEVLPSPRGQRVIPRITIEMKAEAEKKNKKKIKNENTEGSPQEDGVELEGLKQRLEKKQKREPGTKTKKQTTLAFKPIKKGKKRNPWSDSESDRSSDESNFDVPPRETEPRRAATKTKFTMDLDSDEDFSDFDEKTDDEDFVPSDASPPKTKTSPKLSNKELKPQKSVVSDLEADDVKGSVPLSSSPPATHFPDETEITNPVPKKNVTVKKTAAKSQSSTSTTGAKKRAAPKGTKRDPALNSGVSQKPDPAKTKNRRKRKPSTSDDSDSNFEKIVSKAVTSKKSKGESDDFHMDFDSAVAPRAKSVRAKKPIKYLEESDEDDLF

For orientation: IC50 means the concentration at which inhibition is half-maximal. Turning to `COc1cc([C@@H]2c3cc4c(cc3[C@@H](NC(=O)CN3CCN(CCCN5CCNCC5)CC3)[C@H]3COC(=O)[C@H]23)OCO4)cc(OC)c1O`, the “Ratio IC50” value in test [1] is given as 10.5. Besides, the figures for the IC50 in test [2] and in test [5] were 13300 nM and 1270 nM, respectively. In addition, the result in [3] was Active. Further, the inhibition entry in [4] is “Active”. Besides, the “Effect on topoisomerase 2-alpha DNA cleavage (qualitative)” value (from here on “Effect”) in test [6] is “Dose-dependent effect”.

As to `COc1cc([C@@H]2c3cc4c(cc3[C@@H](NC(=O)CN3CCN(CCCCCCCCN5CCNCC5)CC3)[C@H]3COC(=O)[C@H]23)OCO4)cc(OC)c1O`, the “Ratio IC50” value in test [1] was found to be 5.4. Further, the IC50 in [2] was determined as 556 nM; in test [5] it was 103 nM. For the same molecule, the result in test [3] was Active. The “Inhibition of decatenation activity (qualitative)” value (“Inhibition … (qualitative)” below) in test [7] is “Active”. Also, the “Effect” value in test [6] was “Dose-dependent effect”.

Take `COc1cc([C@@H]2c3cc4c(cc3[C@@H](NC(=O)CN3CCN(CCCCCCCCCCCCN5CCN(CC(=O)N[C@@H]6c7cc8c(cc7[C@@H](c7cc(OC)c(O)c(OC)c7)[C@H]7C(=O)OC[C@@H]76)OCO8)CC5)CC3)[C@H]3COC(=O)[C@H]23)OCO4)cc(OC)c1O`: the “Ratio IC50” value in test [1] is 8.2. Also, the IC50 in test [2] is 549 nM; in test [5] it was 67 nM. In test [8], the “Inhibition (qualitative activity call)” value is “Active”. Besides, the “Inhibition … (qualitative)” value in test [7] was “Active”. The “Effect” value in test [6] was “Dose-dependent effect”.

Turning to `COc1cc([C@@H]2c3cc4c(cc3[C@@H](NC(=O)CN3CCN(CCCCCCCCCCN5CCNCC5)CC3)[C@H]3COC(=O)[C@H]23)OCO4)cc(OC)c1O`, the “Ratio IC50” value in test [1] came to 6. Moreover, the IC50 in test [2] amounted to 156 nM; in test [5], 26 nM. Also, the result in test [3], in test [9], in test [11] and in [12] was Active. In addition, the Activity entry in [10] was “tde”. Moreover, the “Inhibition … (qualitative)” value in test [7] is “Active”. Moreover, the “Effect” value in [6] was “Dose-dependent effect”.

With `COc1cc([C@@H]2c3cc4c(cc3[C@@H](O[C@@H]3O[C@@H]5CO[C@@H](C)O[C@H]5[C@H](O)[C@H]3O)[C@H]3COC(=O)[C@H]23)OCO4)cc(OC)c1O` [ETOPOSIDE], the “Ratio IC50” value in test [1] stood at 15.4. Besides, the IC50 was 2500 nM in test [2] and 163 nM in test [5]. Further, the outcome in test [3], in [13], in test [14] and in test [15] was Active. Besides, the “Inhibition (qualitative activity call)” value in test [8] was “Active”. Moreover, in [7], the “Inhibition … (qualitative)” value was “Active”. Moreover, the “Effect” value in test [6] is “Dose-dependent effect”. Also, the Activity in test [16] was found to be 39%.

Turning to `COc1cc([C@@H]2c3cc4c(cc3[C@@H](NC(=O)CN3CCN(CCCCCCCCN5CCN(CC(=O)N[C@@H]6c7cc8c(cc7[C@@H](c7cc(OC)c(O)c(OC)c7)[C@H]7C(=O)OC[C@@H]76)OCO8)CC5)CC3)[C@H]3COC(=O)[C@H]23)OCO4)cc(OC)c1O`, in [1], the “Ratio IC50” value amounted to 7.4. Besides, the IC50 in [2] came to 115 nM; in [5] it was 16 nM. Besides, the outcome in test [3], in test [9], in test [11], in test [12] and in test [17] was Active. In test [8], the “Inhibition (qualitative activity call)” value is “Active”. In test [10], the Activity result was “tde”. The “Inhibition … (qualitative)” value in test [7] was “Active”. Moreover, the “Effect” value in [6] was “Dose-dependent effect”.
